# Results pooled from the literature.
# Protocols differ between the studies behind these lines.
# Target: TGF-beta receptor type-2 (TGFBR2, Homo sapiens, UniProt P37173)
Structure (SMILES),test,conditions,quantity,value
NS(=O)(=O)c1cc(NC(=O)Cc2ccccc2)ccc1Oc1cccc(Cl)c1,"cell-free assay, competition with immobilised ligand",1 µM,remaining binding,87%
COc1cc(Cl)c(C(=O)N[C@@H](CN[C@H]2CC[C@@H](N)CC2)Cc2ccc(C#N)cc2)cc1-c1ccc(CN[C@H](C)c2ccc(C)cc2)o1,"enzyme activity, inhibitor",1 µM,remaining activity,94%
O=C1NC(=O)c2cc(Nc3ccc(F)cc3)c(Nc3ccc(F)cc3)cc21,cell-free assay,0.5 µM,remaining signal,85.2%
CC(C)(C)c1nc(-c2cccc(NS(=O)(=O)c3c(F)cccc3F)c2F)c(-c2ccnc(N)n2)s1,"enzyme activity, inhibitor, radiometric",1 µM,remaining activity,42%
O=C(Nc1cnn(-c2csc(C(=O)NC3COC3)c2)c1)Nc1c(F)cccc1Cl,"enzyme activity, inhibitor",5 µM,remaining activity,82.6%
CC(C)(O)[C@H]1CC[C@H](Nc2ccc3ncc(-c4cccc(C(F)(F)F)c4)n3n2)CC1,"enzyme activity, inhibitor",1 µM,remaining activity,73.8%
Cc1nc(C2CCN(C(=O)c3ccc(OC(F)(F)F)cc3N)CC2)c2ncc(N3CCN(C)CC3)cc2n1,"cell-free assay, competition with immobilised ligand",1 µM,remaining binding,93%
CNC(=O)c1cc(Oc2ccc(NC(=O)Nc3ccc(Cl)c(C(F)(F)F)c3)cc2)ccn1,cell-free assay,0.5 µM,remaining signal,99.9%
O=C(Nc1cnn(-c2csc(C(=O)NC3COC3)c2)c1)Nc1ccccc1Cl,"enzyme activity, inhibitor",5 µM,remaining activity,113%
c1ccc(-c2[nH]ncc2-c2ccnc3ccccc23)nc1,cell-free assay,0.5 µM,remaining signal,109%
O=C(Nc1cccnn1)N1CC(C/C=C/c2cncc(Oc3ccc(C(F)(F)F)cn3)n2)C1,"cell-free assay, competition with immobilised ligand",1 µM,remaining binding,100%
CN1CC(Oc2cnc(C#N)cc2-c2ccn3nc(NC(=O)C4CC4)cc3c2)C1,"enzyme activity, inhibitor",1 µM,inhibition,11%
